Consider 97 molecules from ChEMBL document CHEMBL4513216, “Probing the Open Global Health Chemical Diversity Library for Multistage-Active Starting Points for Next-Generation Antimalarials” (ACS Infect Dis, 2020).

Molecules are shown by their SMILES.

The nature of this data set: Toxicity liver stage against HepG2, at 10uM. The settings on record: human, HepG2-A16-CD81EGFP cells; read-out: INHIBITION
Type of data set: cell-based. Also noted: test concentration 10 uM, cell line HepG2-A16-CD81EGFP. In short, it runs like this:
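Uninfected HepG2-A16-CD81EGFP cells, 3 × 10^3 per well, 1536-well, plated on prespotted compound at 10 μM final, parasite-free screening media added to match infected plates; puromycin 10 μM positive, DMSO 0.5% negative; run in parallel with 48 h PbLuc assay at 37 °C, 5% CO2; viability by CellTiter-Glo luminescence, normalized to controls.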
For `O=C(c1cc(CC2(NCc3ccccc3)COC2)no1)N1CCCCC1`, the cytotoxicity at 10 µM worked out at 1.14%. In the case of `CS(=O)(=O)c1ccc2c(c1)nc1n2[C@@H](CNCc2cccnc2)COC1`, the cytotoxicity at 10 µM is -2.68%.

Regarding `CN1C[C@@H]2CN(C(=O)C3CC=CC3)C[C@@H]2C1=O`, the cytotoxicity at 10 µM is -114%.

Consider `O=C(C1CCOCC1)N1C[C@H](OCc2cccnc2)[C@H]2COC[C@H]21`, for which the cytotoxicity at 10 µM is 1.99%. With `CCN(CC)CC1CN(Cc2c(C)noc2C)Cc2nccn2C1` (configuration not stated), the cytotoxicity at 10 µM is 2.37%. `CC(=O)c1ccc(-n2ccc3nc(N4CCCC4)ncc3c2=O)cc1`: the cytotoxicity at 10 µM turned out to be 1.45%. `COCCNC(=O)c1nc(-c2ccc3cc[nH]c3c2)no1`: the cytotoxicity at 10 µM is -0.208%. Under `COc1ccccc1CNc1ncnc2c1NC(=O)CN2` stands 11.3%; under `CC(=O)N1CCOC(c2c(C(=O)NC(C)(C)C)sc3ccccc23)C1` (configuration not stated), 8%.

Turning to `Cc1ccc(C2CN(Cc3cccc4[nH]ccc34)CCO2)nc1` (configuration not stated), the cytotoxicity at 10 µM is -35.6%.

Turning to `Cn1ccc(C(=O)N2CCC(Cc3cnc4[nH]ccc4c3)C2)n1` (configuration not stated), the cytotoxicity at 10 µM is -5%. For the molecule `O=C(Nc1ccc(-c2csnn2)cc1)N1CCCC1`, the cytotoxicity at 10 µM was -3.8%. On to `O=C(NCCc1ccncc1)c1cccc(S(=O)(=O)NC2CC2)c1`, for which the cytotoxicity at 10 µM is -151%. In the case of `CN(C)c1ncccc1CNC(=O)CCNc1ncccn1`, the cytotoxicity at 10 µM was -2.22%.

For the molecule `O=C(Cn1cncn1)NCC1CCN(Cc2ccccc2Cl)CC1`, the cytotoxicity at 10 µM is -3.84%. For the molecule `NC(=O)C1CCN(c2ccc(C(=O)N3CCc4ccccc43)cn2)C1` (configuration not stated), the cytotoxicity at 10 µM is -1.29%. `CNC(=O)c1cccnc1NCCOc1ccccc1`: the cytotoxicity at 10 µM was -4%. Turning to `CCOc1ccnc(N2CCCN(c3nc(C4CC4)ns3)CC2)n1`, the cytotoxicity at 10 µM was 6.97%. In the case of `COCCNC1(c2ccc(Cl)cc2)CCOCC1`, the cytotoxicity at 10 µM turned out to be 7.06%. For the molecule `Cn1cc(N2CCCC(Nc3ccc4c(c3)NC(=O)CC4)C2=O)cn1` (configuration not stated), the cytotoxicity at 10 µM was -1.61%.

`CC(NC(=O)c1cccc(CN2CCN(C)CC2)c1)c1ccccn1` (configuration not stated): the cytotoxicity at 10 µM was -13.5%. On to `CN(Cc1cc(Br)cn1C)C(=O)c1ccsc1`, for which the cytotoxicity at 10 µM is -10%. `CN(CCC#N)C(=O)CN1CCCC1c1cccs1` (configuration not stated): the cytotoxicity at 10 µM was -8.83%.

Regarding `COCCNC(=O)c1cc(OC)ccc1Br`, the cytotoxicity at 10 µM is -4.2%. `O=C(NCc1ccccc1CO)Nc1ccc2c(c1)CCC2`: the cytotoxicity at 10 µM is 3.09%.

Take `Cn1c(C2CC2)nc2cc(NC(=O)C3(O)CCCC3)ccc21`: the cytotoxicity at 10 µM came out at 2.84%. Turning to `N#CCCN(CCC#N)C(=O)c1ccc(OCC2CC2)cc1`, the cytotoxicity at 10 µM was -10.8%. For `O=C1CN(CCCNC(=O)Nc2ccccn2)CCN1`, the cytotoxicity at 10 µM is -10.1%. For `NC(=O)N1CCCC(C(=O)NCc2ccccc2OC(F)(F)F)C1` (configuration not stated), the cytotoxicity at 10 µM was 1.01%. Under `CC(C)c1nccn1C1CCCN(C(=O)c2ccn(C)c(=O)c2)C1` (configuration not stated) stands 7.35%. Turning to `CCN(CC(F)(F)F)C(=O)C1CCCN(Cc2nc(C)c(C)o2)C1` (configuration not stated), the cytotoxicity at 10 µM was -4.05%. Take `O=C(NCCN1CCOCC1)c1cc(Cl)c2c(c1)OCCCO2`: the cytotoxicity at 10 µM is -5.29%. As for `Cc1cccc(Nc2c(C#N)c(=O)n(C)c(=O)n2C)c1`, the cytotoxicity at 10 µM is -7.48%.

In the case of `CC(C)Cc1ccc(C(=O)Cn2cnnc2[S+](C)[O-])cc1` (configuration not stated), the cytotoxicity at 10 µM was -7.08%. Under `Cc1cc(NC(=O)NCCc2ccc3c(c2)OCCO3)n(C)n1` stands -0.838%; under `Cc1cc(N(C)C)nc(N2CCN(Cc3nccn3C)CC2)n1`, -4.05%; under `CS(=O)(=O)NCC1CCCN(C(=O)Nc2ccccc2N2CCCC2)C1` (configuration not stated), -139%. `CSc1ccc(NC(=O)NCC2CCCO2)cc1F` (configuration not stated): the cytotoxicity at 10 µM was -7.81%. On to `O=c1c2cccnc2cnn1CC(O)c1cccc(Cl)c1` (configuration not stated), for which the cytotoxicity at 10 µM was -10.2%. For `CCC(C)(C)C(=O)N1CCN(C2=NCC(C)S2)CC1` (configuration not stated), the cytotoxicity at 10 µM is -144%. Consider `CC(C)Cn1ncc2cc(C(=O)N(C)CCc3ccccc3)cnc21`, for which the cytotoxicity at 10 µM is -3.42%.

As to `Cc1occc1C(=O)N1CCC(C(O)c2ccc(F)cc2)CC1` (configuration not stated), the cytotoxicity at 10 µM is -2.69%.

For `CN(c1ccc(OCc2cnc(Cl)s2)cc1)S(C)(=O)=O`, the cytotoxicity at 10 µM is 0.867%. For `CN1CCN(c2ccc(NC(=O)c3ccccn3)c(C(F)(F)F)c2)CC1`, the cytotoxicity at 10 µM worked out at 0.753%. For `OCCN1CCN(CC(O)c2cc(Cl)ccc2Cl)CC1` (configuration not stated), the cytotoxicity at 10 µM was -3.03%. On to `Cc1ccc(NC(=O)N2CCCC(O)C2)c(Br)c1` (configuration not stated), for which the cytotoxicity at 10 µM worked out at 7.72%. For the molecule `CNC(=O)c1cnc(/C=C/c2cc(OC)cc(OC)c2)s1`, the cytotoxicity at 10 µM was -19.6%. Turning to `Cc1nc(C2(NCC(=O)NCCc3cccs3)CCCC2)no1`, the cytotoxicity at 10 µM was -2.18%. As for `COc1ncccc1C(=O)NCC1Cc2ccccc2O1` (configuration not stated), the cytotoxicity at 10 µM was -13.4%. Under `Cc1nccc(-c2ccccc2)c1C(=O)N1CC[C@](C)(O)C(C)(C)C1` stands -3.45%. For the molecule `Cc1ccsc1CCNC(=O)CCC(=O)NC1CCCC1`, the cytotoxicity at 10 µM is -2.98%. Under `Cn1nnnc1SCCNC(=O)C1CCN(C(=O)C2CC2)CC1` stands -5.95%; under `CC(=O)NCCNC(=O)c1cnc2c(c1)nc(-c1ccccc1Cl)n2C`, 4.99%.

Regarding `CC(CNC(=O)c1cc(Cn2cnc3ccccc32)[nH]n1)N1CCCC1` (configuration not stated), the cytotoxicity at 10 µM was -4.62%. `Cc1ccc2[nH]c(CN(C)c3cc(CN)nc(C)n3)nc2c1`: the cytotoxicity at 10 µM is 1.69%.

Consider `COc1ccccc1[C@@H]1CN(Cc2csc(C(C)=O)c2)C[C@H]1C(=O)O`, for which the cytotoxicity at 10 µM was -4.75%. Take `O=C(c1cc(-c2ccco2)nc2c(Cl)cccc12)N1C[C@H]2CNC[C@H]2C1`: the cytotoxicity at 10 µM was -4.23%.

As for `Cn1cc(C#N)cc1C(=O)N1CCC2(CCCN(CC3CCC3)C2=O)C1` (configuration not stated), the cytotoxicity at 10 µM was -4.3%. With `CC1(CNS(=O)(=O)c2cccc(C(=O)N3CCSCC3)c2)COC1`, the cytotoxicity at 10 µM was -6.69%. Under `O=C(O)[C@H]1C[C@H](C(=O)NCc2ccncc2)CN(CCC(F)(F)F)C1` stands -142%.

Consider `O=C1CCCN1CCc1noc(-c2ccc(Cl)cc2)n1`, for which the cytotoxicity at 10 µM came out at 7.9%. Consider `CCc1ccc(CN2C[C@@H](C(=O)O)[C@H](c3ccccc3OC)C2)o1`, for which the cytotoxicity at 10 µM is -13.9%. In the case of `O=C(CCc1cc(O)no1)N1CCCC(COc2ccccc2F)C1` (configuration not stated), the cytotoxicity at 10 µM turned out to be 0.296%. Turning to `O=C1NCCCC[C@@H]1Nc1ccc(-c2nc(C3CC3)no2)cn1`, the cytotoxicity at 10 µM was 2.87%. Under `CN(C)CCNC(=O)c1ccc(OC2CCN(C(=O)CO)CC2)c(Cl)c1` stands -2.43%; under `O=C(O)[C@@H]1CN(C(=O)CSCC2CC2)C[C@H]1c1ccccn1`, 5.35%; under `CCn1c(N)nc2cc(C(=O)N3CCN(c4ccncc4)CC3)cnc21`, -8.3%. In the case of `CCCOc1ccc(OCCN2CCOCS2(=O)=O)cc1`, the cytotoxicity at 10 µM was found to be 5.56%.

Consider `O=C(N1CCOCC1)N1CCCC1c1nc(-c2ccccn2)no1` (configuration not stated), for which the cytotoxicity at 10 µM was 10.7%. For `CCc1ccccc1OC1CN(C(=O)CN(C)Cc2cccnc2)C1`, the cytotoxicity at 10 µM was 1.61%.

Take `O=C1N(C2CCCCC2)CCCC12CCN(S(=O)(=O)c1cccnc1)C2` (configuration not stated): the cytotoxicity at 10 µM was 6%.

`CC[C@@]1(O)CCN(C(=O)c2ccc(-c3cccc(F)c3)cc2)C[C@H]1O`: the cytotoxicity at 10 µM is -5.68%.

Regarding `CCNC(=O)[C@@H]1C[C@H](NC(=O)c2ccccc2C#N)CN1CCCSC`, the cytotoxicity at 10 µM is -12.7%.

Take `COc1c(C2CCCN2C(=O)CCNc2ncccn2)c(C)nn1C` (configuration not stated): the cytotoxicity at 10 µM was -5.1%. Turning to `CCc1ccc(C(=O)NCCNc2ncccn2)cc1`, the cytotoxicity at 10 µM came to 0.364%. As for `CCc1nc(CN2CCN(C(=O)c3cncnc3CC)CC2)cs1`, the cytotoxicity at 10 µM is -11.4%. Under `c1ccc2oc(CN3CCCC3c3noc(C4CC4)n3)nc2c1` (configuration not stated) stands -4.04%; under `O=C(CN1CC(n2cccn2)C1)NCCC1=CCCCC1`, -8.25%; under `O=C(CN1CCCCC1Cn1cncn1)NCCc1ccsc1` (configuration not stated), -6.19%. Consider `Cc1nc(C)n(CC2CCCN2CCOc2ccccc2F)n1` (configuration not stated), for which the cytotoxicity at 10 µM is -3.21%. For `Cc1cnn(CC(C)NCc2ccc(OCc3noc(C)n3)cc2)c1` (configuration not stated), the cytotoxicity at 10 µM is 1.16%. `Cc1csc(CNC(=O)NCc2ccc3c(c2)OCCO3)n1`: the cytotoxicity at 10 µM is -5.52%. Turning to `Cc1cccc(CS(=O)(=O)CC(=O)N(C)Cc2ccccc2F)c1`, the cytotoxicity at 10 µM was -2.71%.

Consider `NC(Cc1nc(-c2ccccc2)no1)c1ccccc1` (configuration not stated), for which the cytotoxicity at 10 µM is -5.08%.

Take `Cn1ccnc1CN1CCc2ncnc(N3CCCC3)c2CC1`: the cytotoxicity at 10 µM is -142%.

Consider `COCc1nn(C(C)C)c2c1CCN(Cc1ccoc1)C2`, for which the cytotoxicity at 10 µM amounted to 3.33%.

Regarding `CO[C@@H]1CCN(C2CCOCC2)C[C@@H]1Cc1ccccc1`, the cytotoxicity at 10 µM is -4.87%. As for `c1csc(CN2CCC3(CCCN(c4nncs4)C3)C2)n1` (configuration not stated), the cytotoxicity at 10 µM is -144%. Turning to `Cc1ccc2c(n1)N(CCn1cccn1)CCN(C1CCOCC1)C2`, the cytotoxicity at 10 µM is -2.83%. Turning to `CCN(C)c1ncnc2c1CCN(C(=O)NCc1cccnc1)CC2`, the cytotoxicity at 10 µM was -126%.

With `Cn1cccc1C(=O)N1CCCCC12CC(=O)N(c1cccnc1)C2` (configuration not stated), the cytotoxicity at 10 µM was -1.91%. Turning to `CN1CCN(C(=O)c2ncn3c2CN(C)S(=O)(=O)c2ccccc2-3)CC1`, the cytotoxicity at 10 µM is -153%. For the molecule `c1csc(N2[C@H](Cn3cncn3)C[C@@H]3CNCC[C@@H]32)n1`, the cytotoxicity at 10 µM was -142%.

Turning to `CCN1CC2(CNCCN(C(=O)Nc3ccccc3)C2)CC1=O` (configuration not stated), the cytotoxicity at 10 µM turned out to be 0.346%.

`Cc1noc(C)c1CN1C(=O)[C@@H]2CC[C@H]1CN(Cc1cccc(O)c1)C2`: the cytotoxicity at 10 µM is 4.42%. As to `CCNc1nc2cn(-c3cccc(OC)c3)c(=O)c-2c[nH]1`, the cytotoxicity at 10 µM was 8.65%.

For `CCn1cc(-n2cc3nc(N4CCC(C)CC4)[nH]cc-3c2=O)cn1`, the cytotoxicity at 10 µM came out at 6.97%.
